The source of these data is ChEMBL document CHEMBL1132478, “Design and synthesis of novel alpha(1)(a) adrenoceptor-selective antagonists. 3. Approaches to eliminate opioid agonist metabolites by using substituted phenylpiperazine side chains” (J Med Chem, 1999).

The term pKi denotes −log10 of the Ki, conventionally taken in molar units.

Experiment [1] deals with T1, Alpha-1D adrenergic receptor (Homo sapiens, UniProt P25100).
T1 sequence (P25100 whole entry): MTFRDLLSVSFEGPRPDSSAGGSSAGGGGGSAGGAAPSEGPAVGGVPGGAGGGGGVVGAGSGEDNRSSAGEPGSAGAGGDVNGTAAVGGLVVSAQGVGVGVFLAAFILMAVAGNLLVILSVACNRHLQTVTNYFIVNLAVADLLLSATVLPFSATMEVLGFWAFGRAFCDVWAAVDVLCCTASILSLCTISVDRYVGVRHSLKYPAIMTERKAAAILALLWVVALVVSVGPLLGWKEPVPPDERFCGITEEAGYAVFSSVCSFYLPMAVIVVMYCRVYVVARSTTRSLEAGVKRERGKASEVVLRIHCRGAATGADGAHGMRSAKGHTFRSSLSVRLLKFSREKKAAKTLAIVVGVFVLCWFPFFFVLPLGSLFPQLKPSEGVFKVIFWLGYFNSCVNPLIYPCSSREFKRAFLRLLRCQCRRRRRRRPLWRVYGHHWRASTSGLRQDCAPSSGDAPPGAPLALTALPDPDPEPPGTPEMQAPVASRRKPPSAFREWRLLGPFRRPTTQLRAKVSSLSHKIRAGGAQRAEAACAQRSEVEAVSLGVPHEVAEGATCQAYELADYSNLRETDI
The experiment in a line: In vitro binding affinity against Alpha-1D adrenergic receptor at recombinant human receptor. Conditions: in the assay text read “at recombinant human receptor” for “of human liver microsomes”. Summed up: (§1)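 Radioligand displacement on membranes from cultured cells expressing recombinant human α1a, α1b or α1d adrenoceptors, using [³H]prazosin as radioligand; Ki values reported.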
(Liver microsomes are vesicles of endoplasmic reticulum, rich in cytochrome P450 enzymes.)

In experiment [2] the target is T2, Alpha-1A adrenergic receptor (Homo sapiens, UniProt P35348).
T2 sequence (P35348 whole entry): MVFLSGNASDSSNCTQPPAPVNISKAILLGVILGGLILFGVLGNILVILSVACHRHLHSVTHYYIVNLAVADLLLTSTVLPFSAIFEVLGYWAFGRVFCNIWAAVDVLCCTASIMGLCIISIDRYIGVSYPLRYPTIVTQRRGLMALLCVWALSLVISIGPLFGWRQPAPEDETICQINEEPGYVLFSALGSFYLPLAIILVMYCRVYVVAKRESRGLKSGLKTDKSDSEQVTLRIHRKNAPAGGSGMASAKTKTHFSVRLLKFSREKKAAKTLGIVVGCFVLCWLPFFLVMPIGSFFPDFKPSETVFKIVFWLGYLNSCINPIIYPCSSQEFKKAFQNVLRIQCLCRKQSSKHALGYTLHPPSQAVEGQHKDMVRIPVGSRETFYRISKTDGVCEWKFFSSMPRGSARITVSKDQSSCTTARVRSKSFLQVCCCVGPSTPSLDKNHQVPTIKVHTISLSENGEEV
The experiment in a line: In vitro binding affinity against Alpha-1A adrenergic receptor […]. Summed up:
as §1

Experiment [3] is described as follows: Fold selectivity against alpha 1A adrenergic receptor over alpha 2A, 2B and 2C adrenergic receptors. Summed up:
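Ki ratio derived from radioligand displacement at recombinant human adrenoceptors: α1a with [³H]prazosin, and α2a, α2b and α2c with [³H]rauwolscine, on membranes from cultured cells.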

Experiment [4] deals with T3, Alpha-1B adrenergic receptor (Homo sapiens, UniProt P35368).
T3 sequence (P35368 whole entry): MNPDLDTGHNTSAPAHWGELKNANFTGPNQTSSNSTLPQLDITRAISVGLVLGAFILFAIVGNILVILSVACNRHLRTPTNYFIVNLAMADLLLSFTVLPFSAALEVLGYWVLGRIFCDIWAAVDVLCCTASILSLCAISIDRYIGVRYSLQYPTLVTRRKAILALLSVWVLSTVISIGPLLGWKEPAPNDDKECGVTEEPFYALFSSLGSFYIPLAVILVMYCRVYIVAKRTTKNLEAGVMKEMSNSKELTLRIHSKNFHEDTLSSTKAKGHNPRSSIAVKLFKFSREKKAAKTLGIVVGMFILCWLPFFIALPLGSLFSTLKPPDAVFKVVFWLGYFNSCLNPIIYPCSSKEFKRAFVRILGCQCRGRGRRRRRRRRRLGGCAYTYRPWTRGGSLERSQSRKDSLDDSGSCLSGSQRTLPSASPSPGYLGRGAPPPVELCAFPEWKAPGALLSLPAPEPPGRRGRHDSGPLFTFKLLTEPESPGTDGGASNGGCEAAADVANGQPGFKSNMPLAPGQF
As to the kind of experiment: In vitro binding affinity against Alpha-1B adrenergic receptor at recombinant human receptor.

pKi: −log10 of the molar value. “And” between values parts separate entries of the source, which are not always exact repeats. Equal entries are not always repeated.

As to `COC(=O)C1=C(C)NC(=O)N(C(=O)NCCCN2CCN(c3ccc(OC)cc3C)CC2)C1c1ccc(F)c(F)c1` (stereo not given), the pKi in experiment [1] was 6.21; in experiment [2] it was 7.80; in experiment [4], 6.29. The Fold selectivity in experiment [3] is above 20.

As for `COC(=O)C1=C(C)NC(=O)N(C(=O)NCCCN2CCN(c3ccccc3)CC2)C1c1ccc(F)c(F)c1` (stereo not given), the pKi in experiment [1] is 7.68; in experiment [2], 9.70; in experiment [4], 8.12. This compound yielded a Fold selectivity in experiment [3] above 55.

On to `CC(=O)C1=C(C)NC(=O)N(C(=O)NCCCN2CCN(c3ccccc3C(N)=O)CC2)C1c1ccc(F)c(F)c1` (stereo not given), for which the pKi is 6.54 in experiment [1], 9.15 in experiment [2] and 6.77 in experiment [4]. This compound had a Fold selectivity in experiment [3] above 70.

For `COC(=O)C1=C(C)NC(=O)N(C(=O)NCCCN2CCN(c3ccc(Cl)cc3)CC2)C1c1ccc(F)c(F)c1` (stereo not given), the pKi in experiment [1] is 7.28; in experiment [2] it was 9.10; in experiment [4] it was 7.77. The Fold selectivity in experiment [3] is above 65.

Consider `COC(=O)C1=C(C)NC(=O)N(C(=O)NCCCN2CCN(c3cccc([N+](=O)[O-])c3)CC2)C1c1ccc(F)c(F)c1` (stereo not given), for which the pKi in experiment [1] was 6.47; in experiment [2], 7.92; in experiment [4] it was 6.82. The Fold selectivity in experiment [3] was above 40.

`COC(=O)C1=C(C)NC(=O)N(C(=O)NCCCN2CCN(c3cccc(C(F)(F)F)c3)CC2)C1c1ccc(F)c(F)c1` (stereo not given): the pKi in experiment [1] is 6.92; in experiment [2], 8.31; in experiment [4], 7.37. For the same compound, in experiment [3], the Fold selectivity was above 60.

Consider `COC(=O)C1=C(C)NC(=O)N(C(=O)NCCCN2CCN(c3ccccc3[N+](=O)[O-])C[C@@H]2C)C1c1ccc(F)c(F)c1` (stereo not given in full), for which the pKi in experiment [1] is 7.47; in experiment [2], 10.70; in experiment [4], 7.31. This compound also returned a Fold selectivity in experiment [3] above 17000.

In the case of `COCC1=C(C(=O)OC)C(c2cc(F)c(F)cc2F)N(C(=O)NCCCN2CCN(c3ccccc3C(N)=O)CC2)C(=O)N1` (stereo not given), the pKi is 6.72 in experiment [1], 10.00 in experiment [2] and 6.89 in experiment [4]. The same compound returned a Fold selectivity in experiment [3] above 660.

In the case of `COC(=O)C1=C(C)NC(=O)N(C(=O)NCCCN2CCN(c3ccccc3Cl)CC2)C1c1ccc(F)c(F)c1` (stereo not given), the pKi is 7.85 in experiment [1], 9.70 in experiment [2] and 7.82 in experiment [4]. In experiment [3], this compound gave a Fold selectivity above 190.

Take `COC(=O)C1=C(C)NC(=O)N(C(=O)NCCCN2CCN(c3ccccc3O)CC2)C1c1ccc(F)c(F)c1` (stereo not given): the figures for the pKi in experiment [1], in experiment [2] and in experiment [4] were 7.51, 9.22 and 7.80, respectively. In experiment [3], the Fold selectivity was above 65.

With `COC(=O)C1=C(C)NC(=O)N(C(=O)NCCCN2CCN(c3ccccc3C#N)CC2)C1c1ccc(F)c(F)c1` (stereo not given), the pKi in experiment [1] was 7.92 and 7.82; in experiment [2], 10.00 and 10.10; in experiment [4] it was 7.82. Moreover, in experiment [3], the Fold selectivity was above 1300.

Consider `CCC1=C(C(N)=O)C(c2ccc(F)cc2F)N(C(=O)NCCCN2CCN(c3ccccc3C(N)=O)CC2)C(=O)N1` (stereo not given), for which the results for the pKi in experiment [1], in experiment [2] and in experiment [4] were 5.96, 8.89 and 6.14, respectively. Besides, the Fold selectivity in experiment [3] was above 600.

In the case of `COC(=O)C1=C(C)NC(=O)N(C(=O)NCCCN2CCN(c3ccccc3OC)CC2)C1c1ccc(F)c(F)c1` (stereo not given), the pKi in experiment [1] is 7.51; in experiment [2], 10.00; in experiment [4] it was 7.74. The same compound returned a Fold selectivity in experiment [3] above 360.

Turning to `COC(=O)C1=C(C)NC(=O)N(C(=O)NCCCN2CCN(c3cccc(Cl)c3)CC2)C1c1ccc(F)c(F)c1` (stereo not given), the pKi in experiment [1] was 7.43; in experiment [2] it was 9.15; in experiment [4] it was 8.08. The compound further gave a Fold selectivity in experiment [3] above 195.

On to `COC(=O)C1=C(C)NC(=O)N(C(=O)NCCCN2CCN(c3ccccc3C(=O)OC)CC2)C1c1ccc(F)c(F)c1` (stereo not given), for which the pKi in experiment [1] is 7.52; in experiment [2], 9.70; in experiment [4], 7.60. This compound showed a Fold selectivity in experiment [3] above 85.
